Consider 37 sequences from the array DNA melting data of Ke et al. (doi:10.1101/2024.01.08.574731).

A short description of series [1]: folding enthalpy; higher = less favourable; fluorescence melt of hairpins on a sequencing array, two-state fit. The conditions noted are these: sodium 0.088 M. In a few lines:
(§1)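 Hairpins were imaged by Cy3 fluorescence on a sequenced MiSeq flow cell with annealed Cy3 and quencher oligos, in 50 mM Na-HEPES pH 8.0, 25 mM NaCl, in 2.5 °C steps up to 60 °C. Bootstrapped two-state fits of normalised signals gave melting temperature and folding enthalpy. Four replicates were combined by inverse variance, and fitted temperatures were raised by 9.35 °C to match UV melts.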

The nature of series [2]: melting temperature; fluorescence melt of hairpins on a sequencing array, two-state fit, raised by 9.35 °C to match UV melts. Particulars: sodium 0.088 M. An outline of the steps:
as §1

For the sequence GTGCCTGGAAACAGGCGC (.(((((....))))).), the folding enthalpy in series [1] is -20.3 kcal/mol. In addition, in series [2], the Tm turned out to be 65 °C.

On to GATCACTTGGGTGATC ((((((....)))))), for which the folding enthalpy in series [1] was -40 kcal/mol. The Tm in series [2] turned out to be 57.1 °C.

For the sequence GAGGGGGGAAACCCCTTC ((.((((....)))).)), in series [1], the folding enthalpy was -12.5 kcal/mol. Further, the Tm in series [2] was determined as 53.5 °C.

For GATCTAACTTAGATC ((((((...)))))), the folding enthalpy in series [1] was -29.3 kcal/mol. The Tm in series [2] amounted to 37.3 °C.

For GATCTACCATTAGATC ((((((....)))))), the folding enthalpy in series [1] is -33.2 kcal/mol. Also, the Tm in series [2] was found to be 37.9 °C.

With GCGTCGACACGC ((((....)))), the folding enthalpy in series [1] is -21.5 kcal/mol. In addition, the Tm in series [2] amounted to 51.7 °C.

Consider GGGAGCGAAAGCTACCC ((((((....))).))), for which the folding enthalpy in series [1] is -15.7 kcal/mol. The Tm in series [2] stood at 62.8 °C.

Turning to GGCACCGAAAGGTTTGCC ((((((....)))..))), in series [1], the folding enthalpy is -22.6 kcal/mol. For the same sequence, in series [2], the Tm came out at 50.6 °C.

On to GCTTAGCGAAAGCTAGC (((.(((....)))))), for which the folding enthalpy in series [1] was -19.2 kcal/mol. The Tm in series [2] came out at 53.8 °C.

As for GTTTGGGAAACCAAAC ((((((....)))))), the folding enthalpy in series [1] is -39.5 kcal/mol. Besides, in series [2], the Tm was found to be 53.2 °C.

Regarding GATCCGGCCACGGATC ((((((....)))))), the folding enthalpy in series [1] is -41.6 kcal/mol. Also, the Tm in series [2] turned out to be 67.5 °C.

On to GAACCTGGAAACGGGTTC (((((.(....).))))), for which the folding enthalpy in series [1] was -39.3 kcal/mol. Moreover, the Tm in series [2] worked out at 50.7 °C.

Consider GTCTTGGGAAACTAAGAC (((((.(....).))))), for which, in series [1], the folding enthalpy was -34.9 kcal/mol. Moreover, the Tm in series [2] is 42.8 °C.

With CGTACCGGAAACGGGACG (((.(((....))).))), the folding enthalpy in series [1] was -36.4 kcal/mol. In addition, in series [2], the Tm came to 64.8 °C.

On to GATCGGGTAGCCGATC ((((((....)))))), for which, in series [1], the folding enthalpy is -41.9 kcal/mol. In addition, the Tm in series [2] stood at 62 °C.

For GATCATAACCATGATC ((((((....)))))), the folding enthalpy in series [1] is -35.7 kcal/mol. The Tm in series [2] amounted to 47.4 °C.

As to GTCCCCTCGAAAGAGGAC (((..(((....)))))), the folding enthalpy in series [1] was -8.53 kcal/mol. Also, the Tm in series [2] amounted to 33.6 °C.

For GGTGCTGGAAACGGCACC (((((.(....).))))), in series [1], the folding enthalpy is -45.8 kcal/mol. Further, the Tm in series [2] was 62.9 °C.

Regarding GTGGTCACGAAAGTGCAC (((..(((....)))))), the folding enthalpy in series [1] was -16.1 kcal/mol. Also, the Tm in series [2] is 39.9 °C.

With GTAGGCGAAAGCCTGTAC ((((((....)))..))), the folding enthalpy in series [1] was -9.44 kcal/mol. Also, in series [2], the Tm amounted to 34.6 °C.

For the sequence GCAAGGCGAAAGCCATGC (((.(((....))).))), the folding enthalpy in series [1] is -32.8 kcal/mol. For the same sequence, the Tm in series [2] was found to be 57.9 °C.

In the case of GTATTGCGAAAGCAGTAC (((.(((....))).))), the folding enthalpy in series [1] was -26.8 kcal/mol. In series [2], the Tm came to 51.6 °C.

Take GGGTGCCGAAAGGCCCCC (((.(((....))).))): the folding enthalpy in series [1] was -15.6 kcal/mol. Further, in series [2], the Tm turned out to be 66.8 °C.

Regarding GTGCTGGGAAACCGGTAC ((.(.((....)).).)), the folding enthalpy in series [1] is -33.1 kcal/mol. The Tm in series [2] amounted to 42.1 °C.

In the case of GATCAACTATTGATC ((((((...)))))), the folding enthalpy in series [1] is -30.4 kcal/mol. Further, the Tm in series [2] was found to be 41 °C.

As to GCATTACGAAAGTAGTGC (((.(((....))).))), the folding enthalpy in series [1] is -31.7 kcal/mol. In addition, the Tm in series [2] worked out at 52.4 °C.

Regarding GAAGACGAAAGTCCGTTC ((((((....)))..))), in series [1], the folding enthalpy is -8.8 kcal/mol. The Tm in series [2] was 27.6 °C.

As to GATCTGTCTCAGATC ((((((...)))))), the folding enthalpy in series [1] is -28.1 kcal/mol. Further, in series [2], the Tm came out at 49.3 °C.

As to GACTTAGGAAACTGAGTC ((((.((....)).)))), the folding enthalpy in series [1] is -36.1 kcal/mol. Further, in series [2], the Tm came to 41.2 °C.

With GCAACTCCGAAAGGATGC (((..(((....)))))), the folding enthalpy in series [1] was -19.8 kcal/mol. Moreover, in series [2], the Tm is 38.1 °C.

With GCCCCGCGAAAGCTGAGC ((.(.((....)).).)), in series [1], the folding enthalpy is -10.7 kcal/mol. The Tm in series [2] worked out at 35 °C.

In the case of GTTTGGGGAAACCCGAAC (((.(((....))).))), the folding enthalpy in series [1] is -36.5 kcal/mol. Moreover, the Tm in series [2] was found to be 49.3 °C.

Turning to GTGGACGAAAGTCCTCAC ((((((....)))..))), in series [1], the folding enthalpy was -9.72 kcal/mol. Further, in series [2], the Tm was 38 °C.

On to GGCCCCGAAAGGGTAGCC ((((((....)))..))), for which the folding enthalpy in series [1] was -23.7 kcal/mol. Further, the Tm in series [2] stood at 60.1 °C.

With GATCCGGAGTCGGATC ((((((....)))))), the folding enthalpy in series [1] was -36.4 kcal/mol. Further, the Tm in series [2] was found to be 55.7 °C.

As to GTATATGGAAACATGTAC (((.(((....))).))), the folding enthalpy in series [1] was -29.6 kcal/mol. Further, the Tm in series [2] is 37.2 °C.

Take GCTAGGGGAAACCTTAGC ((((.((....)).)))): the folding enthalpy in series [1] is -33.7 kcal/mol. Further, the Tm in series [2] was 44.5 °C.
